ChEMBL document CHEMBL1140329, “Control of protein-protein interactions: structure-based discovery of low molecular weight inhibitors of the interactions between Pin1 WW domain and phosphopeptides” (J Med Chem, 2005)
Where a SMILES comes first, the peptide text is derived from it. [ ]: non-standard residue; d: D form. The star is where a group is joined. pT = C[C@@H](OP(=O)(O)O)[C@H](N)C(=O)O; Fmoc = O=C(OCC1c2ccccc2-c2ccccc21)*; Hydrocinnamoyl = O=C(CCc1ccccc1)*; ΔPro = O=C(O)[C@@H]1C=CCN1; Thz = O=C(O)[C@@H]1CSCN1; PhAc = O=C(Cc1ccccc1)*

Target: Peptidyl-prolyl cis-trans isomerase NIMA-interacting 1 (Homo sapiens, UniProt Q13526)
Assay: Dissociation constant for human peptidyl-prolyl cis-trans isomerase NIMA-interacting 1
Summary of the method: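 15N-labeled Pin1 WW domain (His6-tagged, expressed in E. coli BL21(DE3)) in 25 mM deuterated Tris-HCl pH 6.8, 50 mM NaCl, 5 mM DTT, 2.5 mM EDTA, 10% D2O; 600 MHz 1H-15N HSQC at 293 K. 50 μM protein titrated with ligand 0.025–1 mM final; chemical shift perturbations fitted to a single-site equation for KD.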

Chain of Peptidyl-prolyl cis-trans isomerase NIMA-interacting 1 (Q13526 whole entry): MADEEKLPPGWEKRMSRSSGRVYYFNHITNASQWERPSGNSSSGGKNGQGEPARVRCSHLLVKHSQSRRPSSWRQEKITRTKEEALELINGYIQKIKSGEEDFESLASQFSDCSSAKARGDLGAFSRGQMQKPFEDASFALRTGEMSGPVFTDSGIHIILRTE

Structure (SMILES)	Kd [µM]
NC(=O)[C@@H]1CCCN1C(=O)CCNS(=O)(=O)C(F)(F)F	> 2000
NC(=O)[C@@H]1CCCN1C(=O)CCP(=O)(O)O	> 2000
NC(=O)[C@@H]1CCCN1C(=O)CC/N=c1\c(O)c(O)c1=O	> 2000
NC(=O)[C@@H]1CCCN1C(=O)CCC(=O)O	> 2000
C[C@@H](OP(=O)(O)O)[C@H](NC(=O)CCCCc1ccccc1)C(=O)N1CCC[C@H]1C(N)=O	48
NC(=O)[C@@H]1CCCN1C(=O)CCCC(=O)O	> 2000
CC(=O)N[C@H](C(=O)N1CCC[C@@H]1C(N)=O)[C@@H](C)OP(=O)(O)O	100
NC(=O)[C@@H]1CCCN1C(=O)[C@H](CCC/N=c1\c(O)c(O)c1=O)NC(=O)OCC1c2ccccc2-c2ccccc21	910
NC(=O)[C@@H]1CCCN1C(=O)[C@H](CCCCNc1c(O)c(=O)c1=O)NC(=O)OCC1c2ccccc2-c2ccccc21	540
CC(=O)N[C@H](C(=O)N1C[C@@H](F)C[C@H]1C(N)=O)[C@@H](C)OP(=O)(O)O	420
CC(=O)N[C@@H](CCC(=O)O)C(=O)N1CCC[C@H]1C(N)=O (Ac-Glu-Pro-NH2)	> 2000
CC(=O)N[C@H](C(=O)N1CSC[C@H]1C(N)=O)[C@@H](C)OP(=O)(O)O (Ac-[pT]-[Thz]-NH2)	400
C[C@@H](OP(=O)(O)O)[C@H](NC(=O)OCC1c2ccccc2-c2ccccc21)C(=O)N1CC=C[C@H]1C(N)=O (Fmoc-[pT]-[ΔPro]-NH2)	66
CC(=O)N[C@H](C(=O)N1CCC1C(N)=O)C(C)OP(=O)(O)O (single isomer, unassigned)	160
CC(=O)N[C@H](C(=O)N1CC(O)CC1C(N)=O)[C@@H](C)OP(=O)(O)O (single isomer, unassigned)	800
CC(=O)N[C@H](C(=O)N1CCCCC1C(N)=O)C(C)OP(=O)(O)O (single isomer, unassigned)	140

Stronger by Kd, values ahead:

Kd [µM]	Structure (SMILES)
38	C[C@@H](OP(=O)(O)O)[C@H](NC(=O)C(c1ccccc1)c1ccccc1)C(=O)N1CCC[C@H]1C(N)=O
36	CC(=O)N[C@H](C(=O)N1CC(F)CC1C(N)=O)[C@@H](C)OP(=O)(O)O (single isomer, unassigned)
35	C[C@@H](OP(=O)(O)O)[C@H](NC(=O)Cc1ccccc1)C(=O)N1CCC[C@H]1C(N)=O (PhAc-[pT]-Pro-NH2)
32	C[C@@H](OP(=O)(O)O)[C@H](NC(=O)CCc1ccccc1)C(=O)N1CCC[C@H]1C(N)=O (Hydrocinnamoyl-[pT]-Pro-NH2)
30	C[C@@H](OP(=O)(O)O)[C@H](NC(=O)CCCc1ccccc1)C(=O)N1CCC[C@H]1C(N)=O
28	C[C@@H](OP(=O)(O)O)[C@H](NC(=O)CCCc1ccccc1)C(=O)N1CC=C[C@H]1C(N)=O
18	CC(=O)N[C@H](C(=O)N1CC=C[C@H]1C(N)=O)[C@@H](C)OP(=O)(O)O (Ac-[pT]-[ΔPro]-NH2)
15	C[C@@H](OP(=O)(O)O)[C@H](NC(=O)OCC1c2ccccc2-c2ccccc21)C(=O)N1CCC[C@H]1C(N)=O (Fmoc-[pT]-Pro-NH2)
5	C[C@@H](OP(=O)(O)O)[C@H](NC(=O)CCC(C)(c1ccc(O)cc1)c1ccc(O)cc1)C(=O)N1CC=C[C@H]1C(N)=O
